Compound activity from PubChem.
Lmaj promast = reduces viability of Leishmania major promastigotes; resazurin fluorescence viability; inhibition, % at 10 µM; 200,000 tested, 9% active; AID 1063; in the data active = inhibition above about 50%;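 note: promastigotes grown with compound for 44 hours at 28 °C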
TNAP act hiacc = TNAP (human) activation, high acceptor | P05186 | purified TNAP, CDP-star luminescence, 1 M DEA, 30 min; stronger effect = higher value; 0 = EDTA background, 1 = DMSO-only activity | 200,000 tested, under 10 active | activation factor at 20 µM;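 active = activation factor at least 2 at 20 µM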
Target sequence (P05186 whole entry, looked up): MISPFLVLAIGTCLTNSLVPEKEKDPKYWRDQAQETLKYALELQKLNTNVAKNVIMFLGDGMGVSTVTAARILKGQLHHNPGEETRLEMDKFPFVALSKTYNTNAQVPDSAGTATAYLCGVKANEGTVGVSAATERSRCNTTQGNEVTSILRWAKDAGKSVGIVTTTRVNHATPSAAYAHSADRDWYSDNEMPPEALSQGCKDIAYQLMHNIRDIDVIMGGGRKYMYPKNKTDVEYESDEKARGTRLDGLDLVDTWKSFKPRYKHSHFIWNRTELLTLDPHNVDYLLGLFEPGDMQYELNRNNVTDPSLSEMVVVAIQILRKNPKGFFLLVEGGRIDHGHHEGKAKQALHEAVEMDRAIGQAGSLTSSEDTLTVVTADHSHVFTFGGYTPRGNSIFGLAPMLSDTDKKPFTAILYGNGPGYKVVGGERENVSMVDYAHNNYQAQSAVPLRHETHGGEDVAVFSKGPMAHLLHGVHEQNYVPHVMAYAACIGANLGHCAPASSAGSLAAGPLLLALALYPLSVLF
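Test system – human TNAP · Doses – 20 µM single point · Incubation – 30 min, room temperature · Signal – luminescent substrate turnover signal · Read-out basis – activation factor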
TNAP inh noacc = blocks human TNAP activity with no phosphate acceptor present; P05186; purified TNAP, CDP-star luminescence, 30 min; inhibition, % at 20 µM; 200,000 tested, 0.26% active;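 active = tissue-nonspecific alkaline phosphatase inhibition above about 50% at 20 µM in the single-dose screen, limit read from the data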;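 note: 0% = DMSO negative control and 100% = EDTA positive control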
bCat KO growth = beta-catenin-lacking colon tumor cell growth suppression; HCT116 beta-catenin knockout viability, CellTiter-Glo, 60 h; stronger effect = lower value; viability, % at 10 µM; 140,000 tested, 1.5% active; AID 818;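 active = viability at or under a set limit, the compound median less 4 SD, cut at about 6% in these data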;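 note: 0% = Hyamine 1622 control at 20 µM and 100% = untreated cell control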
PTEN del growth = suppresses growth of cells with PTEN deletion; HCT116 PTEN-null viability, CellTiter-Glo, 60 h; stronger effect = lower value; viability, % at 10 µM; 140,000 tested, 1.2% active; AID 827;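 active = viability at or below a set limit, 4 SD under the median of all tested compounds, cut at about 3.7% in these data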;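 note: PTEN knockout HCT116 line with beta catenin targeted HCT116 as companion control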
TNAP inh hiacc = blocks human TNAP under high phosphate acceptor concentration | P05186 | purified TNAP, CDP-star luminescence, 1 M DEA | inhibition, % at 20 µM | 200,000 tested, 0.03% active;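 active = over 50% inhibition of tissue-nonspecific alkaline phosphatase at 20 µM in the single-dose screen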;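 note: plate controls were DMSO wells for no effect and EDTA-quenched wells as full inhibition for full effect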
An asterisk follows results filed as active; / = no result given. An excerpt weighted towards active compounds, which were near 9.6% of everything screened.

SMILES | Lmaj promast | TNAP act hiacc | TNAP inh noacc | bCat KO growth | PTEN del growth | TNAP inh hiacc
O=C(Nc1ncc(Cc2ccccc2Cl)s1)c1ccc(-c2cccc([N+](=O)[O-])c2)o1 | 92.3* | 1 | -14.9 | 60.5 | 64.8 | -1.2
COc1cc(NC(=O)c2cccc(Cl)c2)c(OC)cc1NC(=O)CN1CCCCC1 | 28.5 | 1 | -2.1 | / | / | 0.9
Cn1c(=O)c2c(nc(CN3CCN(CCO)CC3)n2Cc2cccc3ccccc23)n(C)c1=O | 99.3* | 1 | -4.3 | 75.5 | 78.7 | -1.2
COc1ccc(OC)c(C(c2nnnn2C2CCCC2)N2CCN(c3ccc(F)cc3)CC2)c1 (centres undefined) | 91.8* | 1.1 | -11.2 | 66.5 | 59.9 | -9.0
Fc1ccc(C2c3cccn3CCN2C(=S)Nc2cccc(F)c2)cc1 (centres undefined) | 21.5 | 1 | -6.4 | / | / | -2.0
NC(=O)C1=C[C@@H](c2csc3ccccc23)C[C@@H](OCCCCO)O1 | 5.1 | 1 | -2.1 | / | / | 0.5
COc1ccccc1C1CC(c2ccccc2)=NN1C(=S)Nc1ccccc1 (centres undefined) | 78.6* | 1 | -3.2 | / | / | -1.2
CSc1ccc(CN(C)CC(=O)NC(C)c2ccccc2)cc1 (centres undefined) | 17.0 | 1.1 | -14.0 | / | / | -6.0
Cc1noc(C)c1COC(=O)[C@H](C)NS(=O)(=O)c1ccc(Cl)c(Cl)c1 | 72.5* | 1 | 0.8 | 81.8 | 83.5 | -1.4
CC(C)NC(=S)N/N=C1\CCCCC1C1CCCCC1 (centres undefined) | 99.7* | 1.1 | -6.7 | 84.9 | 85.9 | -5.4
COc1ccc2c(C)cc(SCC(=O)N(C)C3CCS(=O)(=O)C3)nc2c1 (centres undefined) | 2.8 | 1 | -15.1 | / | / | -0.1
Cc1cc(C)cc(Nc2nc(-c3ccc(S(=O)(=O)N4CCCC4)cc3)cs2)c1 | 98.5* | 1.1 | -4.6 | 27.4 | 18.3 | -5.0
COc1ccc(C)cc1NC(=O)C(OC(=O)c1ccc([N+](=O)[O-])o1)c1ccccc1 (centres undefined) | -6.7 | 1.1 | -4.2 | 104.2 | 96.9 | -6.3
CCCCN(C(=S)Nc1cccc(SC)c1)C1CCN(C(C)=O)CC1 | 11.6 | 1 | -8.7 | / | / | 3.7
O=C(Nc1cc(F)cc(F)c1)c1ccc(NCCCN2CCCCCC2)c([N+](=O)[O-])c1 | 90.9* | 0.9 | 13.0 | / | / | 7.7
COc1ccc(CCNCc2ccc(OCc3ccc(Cl)nc3)c(OC)c2)cc1OC | 89.9* | 0.9 | 3.2 | 69.8 | 63.4 | 6.4
C=CCSc1n[nH]c(-c2ccc(OC)cc2)n1 | 12.8 | 1 | 80.0* | 94.6 | 106.6 | -3.0
CCCCN(CC)CCNC(=O)c1cc2c(=O)n(C)c3ccccc3c2n1C | 77.4* | 1.1 | -25.9 | 53.5 | 57.0 | -9.1
N#CCC(CNc1ncc(C(F)(F)F)cc1Cl)OC(=O)c1cccc([N+](=O)[O-])c1 (centres undefined) | -5.6 | 1 | -8.3 | 64.7 | 61.8 | 0.1
c1ccc(Cn2nnnc2C(c2cccnc2)N2CCN(C3CCCCC3)CC2)cc1 (centres undefined) | -7.8 | 1 | -7.2 | 84.9 | 89.1 | -3.6
CN1CCN(c2ccc(NC(=O)c3cccc(OCc4ccccc4)c3)cc2)CC1 | 100.3* | 1 | -12.8 | 2.6* | 13.5 | -4.4
O=C(CCSCc1ccccc1Cl)N1CCN(c2cccc(Cl)c2)CC1 | 68.5* | 1 | -6.8 | 61.2 | 59.6 | 0.2
CCOC(=O)c1ccc2c(c1)nc(SCc1cn3ccsc3n1)n2CC | 99.3* | 1.1 | 1.4 | 83.4 | 95.8 | -6.4
COc1ccc(C2=NN(C(=O)CSc3ncccn3)C(c3cccc(OC)c3OC)C2)cc1 (centres undefined) | 78.6* | 1.1 | -15.4 | / | / | -7.0
COc1ccc(C(=O)/C=C/c2ccc(F)cc2)c(OC(=O)c2ccc([N+](=O)[O-])cc2)c1 | 38.1 | 1 | -8.1 | 6.6 | 3.3* | -0.1
Cc1ccnc(NC(=O)Cn2cc([N+](=O)[O-])cn2)c1 | 5.0 | 1 | -3.7 | / | / | -2.7
COc1ccc(N(C)S(=O)(=O)c2cccc(C(=O)OC(C(=O)Nc3cc(C)cc(C)c3)c3ccccc3)c2)cc1 (centres undefined) | 95.7* | 1 | -1.7 | 76.6 | 76.7 | 0.3
CCn1cc(C(=O)OCC(=O)Nc2c(C)cccc2C)c(=O)c2ccc(C)nc21 | 6.9 | 1.1 | -9.0 | / | / | -7.2
S=C(Nc1ccc2nsnc2c1)NC1CCCCC1 | 81.6* | 1.1 | 6.5 | 84.3 | 82.2 | -7.5
